Screening data (PubChem)
STAT1 act = activators of IFN-gamma induced STAT1 signaling. NIH 3T3 STAT1-luciferase reporter, luminescence; 100% = IFN-gamma alone, no compound. activation (% of control), % at 5.5 µM. hit rate 2.6% among 200,000. AID 932;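 active = activation above the screen-wide mean activation plus 3 SD, cut at about 130% in these data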;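 also: raw ratio to IFN-gamma control signal so 100% means no change and 0% no light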
APP 5'UTR act = activates APP 5'UTR luciferase reporter; AID 1276; activation, % at 2 µM; SH-SY5Y APP 5'UTR luciferase reporter, luminescence; zero percent = DMSO vehicle wells; hit rate 1% among 190,000;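 active = activation above a set limit, based on mean plus 3 SD of controls, cut at about 140% in these data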
FLuc inhib CS = counter-screen for luciferase assay inhibitors: firefly luciferase inhibition; ATPLite firefly luciferase biochemical luminescence, 10 min; inhibition, % at 10 µM; hit rate 1.5% among 200,000;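 active = inhibition above about 50% when tested at 10 µM, limit read from the data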
Target sequence (P08659 whole entry, looked up): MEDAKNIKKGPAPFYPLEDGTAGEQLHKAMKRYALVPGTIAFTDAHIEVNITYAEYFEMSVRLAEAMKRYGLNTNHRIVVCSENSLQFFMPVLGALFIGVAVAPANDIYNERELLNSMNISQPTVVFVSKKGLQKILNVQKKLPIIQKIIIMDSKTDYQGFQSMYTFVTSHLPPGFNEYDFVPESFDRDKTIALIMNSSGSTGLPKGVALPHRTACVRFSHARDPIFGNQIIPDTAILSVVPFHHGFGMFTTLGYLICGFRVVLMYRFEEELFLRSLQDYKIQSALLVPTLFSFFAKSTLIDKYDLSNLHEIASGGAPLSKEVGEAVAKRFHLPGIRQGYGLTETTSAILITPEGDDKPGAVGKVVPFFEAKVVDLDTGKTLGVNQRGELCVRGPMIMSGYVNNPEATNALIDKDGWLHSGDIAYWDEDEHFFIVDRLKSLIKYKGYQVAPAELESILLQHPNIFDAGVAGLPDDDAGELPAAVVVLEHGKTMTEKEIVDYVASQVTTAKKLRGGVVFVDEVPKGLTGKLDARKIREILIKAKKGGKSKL
NF-kB expr up = NF-kB expression increase, human neuronal cells; NF-kB reporter expression; stronger effect = higher value; fold change at 12.5 µM; hit rate 1.6% among 190,000; AID 1239; in the data active = fold change above about 3.3
Pf gametocyte = P. falciparum stage V gametocyte viability inhibition; hit rate 0.065% among 150,000; P. falciparum stage V gametocytes, ATP luminescence, 24 h; inhibition, % at 10.9 µM; AID 743093;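 active = inhibition above the mean plus 3 SD of compounds within the control limits, set per campaign, cut at about 38% in these data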;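 also: 0% = DMSO wells and 100% = medium only without gametocytes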
FLuc stim CS = firefly luciferase counter-screen for stimulation assays; P08659; ATPlite luciferase biochemical, luminescence, 10 min; 0 = ATP-free wells, 1 = DMSO control; activation factor at 10 µM; 200,000 tested, under 10 active; AID 1027;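 active = luciferase activation factor, scaled between plate controls, of at least 2 with compound at 10 µM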
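Material: Luciferase/luciferin reagent mix | Doses: Test compounds dosed from 2 mM stocks in 100% DMSO | Timing: 10 min incubation after luciferase reagent addition, room temperature | Measured by: Luminescence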
Numbers without * were called inactive; x = no result shown. Most compounds without a hit are left out; they make up all but 3.5% or so of the library.

SMILES | STAT1 act | APP 5'UTR act | FLuc inhib CS | NF-kB expr up | Pf gametocyte | FLuc stim CS
CN(CC(=O)Nc1ccc2c(c1)CCC2)CC(=O)Nc1ccccc1Br | 100 | -2 | -8 | 1.5 | 39* | 1.1
CCOc1ccc(-c2ccc(SC)nn2)cc1 | 25 | 77 | 96* | 2 | 31 | 0
COc1ccc(C/C(C)=N/NC(=S)Nc2ccccc2F)cc1 | 126 | 176* | 14 | 0.72 | x | 0.9
CC(C)N=c1c([N+](=O)[O-])nn(C)n1O | 100 | 28 | -6 | 1.1 | 7 | 1.1
O=C(Cc1ccc(Cl)cc1)Nc1ccc(N2CCN(C(=O)c3ccco3)CC2)cc1 | 98 | -6 | -3 | 0.83 | -13 | 1
CC(=O)c1cc2c(cc1NC(=O)c1ccc(Cl)cc1)OCCO2 | x | x | x | x | 15 | x
CCCCSc1ncc(C(=O)OCC)c(N)n1 | 139* | 164* | 30 | 6.8* | 3 | 0.7
Cc1ccc(C(=O)Nc2ccc(N3CCN(C)CC3)cc2)cc1C | x | x | x | x | 8 | x
CCC(=O)c1cc2c(cc1NC(=O)c1ccccc1)OCCO2 | 108 | x | -1 | 1.1 | x | 1
COc1ccc(-c2ccc(-c3nnn(CC(=O)N4CCOCC4)n3)cc2)cc1 | 114 | 37 | 74* | 2.2 | -38 | 0.3
CC(C)(C)c1ccc(/C=C/C(=O)Nc2nncs2)cc1 | 126 | 168* | 16 | 1.2 | x | 0.8
Cc1c(/C=C/C(=O)c2ccc(Cl)s2)cnn1C | 106 | 92 | 62* | 2.1 | x | 0.4
O=C(NC1CCCCCCC1)NC1CCCCC1 | 132* | 12 | 4 | 2.7 | x | 1
Cc1ccc(NC2=Nc3ccccc3CS2)cc1 | 100 | 184* | 69* | 5.6* | x | 0.3
CN(C)C(CNC(=O)CSc1nnc(-c2ccco2)o1)c1ccccc1 (configuration not stated) | 99 | 3 | x | 1.2 | 5 | x
COc1ccc(-c2cc(-c3ccc(OC)c(OC)c3)n[nH]2)c(O)c1 | 97 | 127 | 8 | 4* | -19 | 0.9
CC(C)(NC(=O)c1ccccc1)c1nc2ccccc2s1 | x | x | x | x | 9 | x
O=S(=O)(c1ccc(S(=O)(=O)N(Cc2cccs2)CC2CCCO2)cc1)N1CCCCC1 (configuration not stated) | 129* | 21 | -4 | 1.4 | -8 | 1
O=C(CSc1nnc2ccccn12)c1ccc(Cl)cc1 | 109 | 42 | 0 | 2.1 | 4 | 1
O=C(c1ccco1)N1CCN(c2ccc(Cl)cc2)CC1 | 134* | 67 | 4 | 2.8 | x | 1
C/C(=N\NC(=O)c1ccc(F)cc1)c1cccc(NC(=O)c2ccco2)c1 | 101 | 14 | 50* | 0.94 | x | 0.5
CCOCCCNc1nc2ccccc2[nH]1 | 100 | 2 | -1 | 1 | x | 1
CC(=O)c1cnc(Nc2cccc(Cl)c2Cl)s1 | 136* | 69 | -2 | 2 | 35 | 1
N#Cc1c(NC(=O)c2nc3ncccn3n2)sc2c1CCCCC2 | 118 | -19 | 57* | 2.4 | x | 0.4
C=CCOC(=O)COc1ccc2c(C)c(CC)c(=O)oc2c1 | 95 | -17 | 22 | 1.2 | 3 | 0.8
SMILES | STAT1 act | APP 5'UTR act | FLuc inhib CS | NF-kB expr up | Pf gametocyte | FLuc stim CS
O=C(O)CONC(=O)c1cc(OCC(F)(F)F)ccc1OCC(F)(F)F | 95 | 13 | -5 | 1 | x | 1.1
O=C(CSc1nccn1-c1ncc(C(F)(F)F)cc1Cl)c1ccc(Cl)cc1 | 133* | -12 | -1 | 0.67 | x | 1
COc1ccc(NC(=O)Nc2ccc3nonc3c2)cc1 | x | x | x | x | 1 | x
CC(C)C(=O)Nc1cccc(C(=O)Nc2ccccc2C(=O)O)c1 | 87 | -5 | 61* | 1.1 | -34 | 0.4
Cn1nnc(NC(=O)c2ccc(C(C)(C)C)cc2)n1 | 103 | 78 | 80* | 2 | 18 | 0.2
CC(C)(C)c1ccc(C(CC(=O)O)NC(=O)c2ccccc2F)cc1 (configuration not stated) | 95 | 6 | -4 | 1 | 4 | 1
CSc1ccc(/C=N/NC(=O)c2ccc(O)cc2)cc1 | 126 | 46 | 71* | 2.3 | 0 | 0.3
CC(=O)c1cnc(Nc2ccccc2)s1 | 107 | 11 | -2 | 1.4 | x | 1
